Article PMC7591420 (Targeted Oncology, 2020)
Read-outs that look alike come from different tables or passages of the source.

How the values were obtained:
patients = conditions: cited from earlier work
[1] = test system: patients with advanced solid tumors; type: in vivo, human; conditions: all cohorts
Summary of the method: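 Open-label, non-randomized multicenter escalation plus expansion, 28-day cycles. PI3K inhibitor 0.2–0.8 mg/kg IV over 1 h on days 1, 8, 15 or 1, 8, 15, 22 (max 65 mg); MEK inhibitor 30–50 mg BID orally, continuous from day 4 or 4 days on/3 off from day 6. DLTs assessed in cycle 1; adverse events graded by NCI CTCAE v4.0.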

[2] = Plasma pharmacokinetics of copanlisib; type: in vivo, human; conditions: for Cmax / AUC(0-t): human, plasma, intravenous, cycle 1 day 1, copanlisib alone, geometric mean (% CV); for AUC(0-t): AUC(0–25)
[3] = test system: patients with solid tumors; conditions: intravenous monotherapy; cited from earlier work
[4] = copanlisib 0.4 mg/kg as monotherapy; cited from earlier work
[5] = Plasma pharmacokinetics of refametinib; type: in vivo, human; conditions: for AUC(0-t) / Cmax: human, plasma, oral, cycle 1 day 14, refametinib alone, geometric mean (% CV); for AUC(0-t): AUC(0–8)
[6] = test system: patients with advanced cancer; conditions: cited from earlier work
[7] = 0.4 mg/kg, cohort 2C: copanlisib 0.4 mg/kg weekly, refametinib 30 mg BID
[8] = 0.4 mg/kg, expansion cohort: copanlisib 0.4 mg/kg weekly, refametinib 30 mg BID
[9] = 30 mg, cohort 2C: copanlisib 0.4 mg/kg weekly, refametinib 30 mg BID
[10] = 30 mg, expansion cohort: copanlisib 0.4 mg/kg weekly, refametinib 30 mg BID

In the case of O=C(NOCCO)c1cc(CN2OCCCC2=O)c(F)c(F)c1Nc1ccc(I)cc1F [RO4987655], the “incidence of ophthalmologic toxicities” value (patients) is given as 27%.
With COc1c(OCCCN2CCOCC2)ccc2c1N=C(NC(=O)c1cnc(N)nc1)N1CCN=C21 [copanlisib] the “Patients with dose modifications attributed to copanlisib-related TEAEs” value ([1]; N = 64) was 39.1%, the “Patients with TEAEs considered related to copanlisib” value ([1]; N = 64, given with refametinib) was 93.8% and the Cmax ([2]; 0.2 mg/kg, cohort 1: copanlisib 0.2 mg/kg 3 weeks on/1 week off, refametinib 30 mg BID) was 0.126 µg/mL. The AUC(0-t) [2, 7] was 0.725 µg·h/mL, the AUC(0-t) [2, 8] was 0.89 µg·h/mL and the Cmax [2, 7] was 0.241 µg/mL. The Cmax [2, 8] was 0.312 µg/mL, the Cmax ([2]; cohort 2) was 0.189 µg/mL and the “median time of Cmax, range over cohorts” value ([2]; single infusion 0.2–0.8 mg/kg, cycle 1, day 1) was 0.50 to 1.03 h. For the same compound, the “copanlisib Cmax and AUC(0–25), day 1 (alone) versus day 15 (with refametinib)” value ([2]; within each cohort) was “comparable between day 1 and day 15”, the “maximum tolerated dose (MTD), single agent” value [3] was 0.8 mg/kg and the “activity of 0.4 mg/kg versus 0.8 mg/kg” value [4] was “less active than 0.8 mg/kg”.
For COc1cc(F)c(F)c(Nc2ccc(I)cc2F)c1NS(=O)(=O)C1(C[C@H](O)CO)CC1 [refametinib], the “Patients with dose modifications attributed to refametinib-related TEAEs” value ([1]; N = 64) was 53.1%, the “Patients with TEAEs considered related to refametinib” value ([1]; N = 64, given with copanlisib) was 95.3% and the AUC(0-t) ([5]; 30 mg, cohort 1: copanlisib 0.2 mg/kg 3 weeks on/1 week off, refametinib 30 mg BID) was 2.51 µg·h/mL. For the same compound, the AUC(0-t) ([5]; 30 mg, cohort 2B: copanlisib 0.6 mg/kg 3 weeks on/1 week off, refametinib 30 mg BID) was 3.75 µg·h/mL, the AUC(0-t) [5, 9] was 4.77 µg·h/mL and the AUC(0-t) ([5]; 30 mg, cohort 3A: copanlisib 0.8 mg/kg 3 weeks on/1 week off, refametinib 30 mg BID) was 4.53 µg·h/mL. It also gave an AUC(0-t) [5, 10] of 5.31 µg·h/mL, a Cmax [5, 9] of 0.873 µg/mL and a Cmax [5, 10] of 0.845 µg/mL. The AUC(0-t) ([5]; cohort 2) was 5.11 µg·h/mL, the Cmax ([5]; cohort 2) was 0.943 µg/mL and the “median time of Cmax, range over cohorts” value ([5]; multiple doses of refametinib 30 mg or 50 mg BID) was 1.50 to 4.00 h. For the same compound, the “MTD, single agent” value ([6]; oral, twice daily (BID), monotherapy) was 50 mg, the partial response rate ([6]; refametinib monotherapy) was 2% and the stable disease ([6]; refametinib monotherapy) was 16%.
In the case of CC(=O)Nc1cccc(-n2c(=O)n(C3CC3)c(=O)c3c(Nc4ccc(I)cc4F)n(C)c(=O)c(C)c32)c1 [trametinib], the “incidence of ophthalmologic toxicities” value (patients; all-cause) is given as 19%.
